Yeast life ext: compounds extending yeast replicative lifespan, primary screen, S. cerevisiae, OD615. S. cerevisiae growth with nicotinamide; deaD strain in restrictive glucose medium. AID 775, 2007. inhibition of the nicotinamide effect, % at 10 µM. 0.68% of 130,000 active;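 active = inhibition above a set limit, placed 3 SD over the median of all compounds, cut at about 26% in these data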;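 note: 0% = nicotinamide-treated wells and 100% = cells grown without nicotinamide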
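Measured by: optical density (absorbance) at 615 nm; System: modified budding yeast, DeaD strain; Medium: restrictive CSMM-D dextrose medium; Timing: 4 h preincubation then 48 h treatment at 30 °C.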
Efa HMGR inh: inhibitors of E. faecalis class II HMGR, primary screen, biochemical, Enterococcus faecalis; AID 1066, 2008; HMG-CoA reductase (Enterococcus faecalis, mvaE); 0.41% of 190,000 active; purified E. faecalis HMGR, NADPH absorbance 340 nm kinetic; inhibition, % at 10 µM;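 active = inhibition above a set limit, the median over all tested compounds plus 3 SD, cut at about 9.5% in these data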;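 note: enzyme runs in reverse so mevalonate oxidation gives rising NADPH absorbance; 0% = complete reaction with DMSO and 100% = background rate lacking mevalonate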
Insulin prom inh: inhibitors of insulin promoter-driven GFP, primary screen, imaging, TRM-6 cells, eGFP reporter, cell count | AID 1273, 2008 | 0.9% of 130,000 active | reporter expression induced with tamoxifen | inhibition, % at 2 µM;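 active = inhibition above the mean plus 3 SD, with well images judged a real hit on visual review, cut at about 60% in these data, passing the limit was not always enough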
RAM network inh: inhibitors of the yeast RAM network, primary screen, dse1pr::URA3 reporter, 5-FOA selection; S. cerevisiae dse1pr::URA3 reporter, 5-FOA growth OD615, 2 d; analog-sensitive cbk1-as2 kinase mutant strain; inhibition, % at 50 µM; 1.8% of 190,000 active;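 active = inhibition above a set limit, 3 SD over mean compound inhibition, cut at about 8.4% in these data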;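 note: 0% = DMSO-only wells with no growth and 100% = 10 µM 1-NA-PP1 full growth; inhibition rescues growth on 5-FOA so higher OD means more RAM inhibition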
Yeast growth inh: growth inhibitors of yeast BB579 in restrictive medium, primary screen, yeast lifespan-shortening project, S. cerevisiae; OD615, 48 h; inhibition, % at 10 µM; 0.51% of 140,000 active; AID 804, 2007;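 active = inhibition above a set limit, 3 SD over the mean compound inhibition, cut at about 44% in these data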
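Test system: S. cerevisiae DeaD strain BB579 yeast; Medium: restrictive CSMM-D medium; Compound: one dose, 10 µM compound with 0.25% DMSO; Incubation: 4 h cell preincubation, 48 h compound exposure, 30 °C humidified; Signal: OD at 615 nm; Benchmarks: amphotericin B at 10 µg/mL as positive control.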
An asterisk follows results filed as active. In the library only some 3.7% were active in any assay of this set; here they are far more common.

Results for CCNC(=O)N1CCCC(C(=O)c2ccc(OC)c(OC)c2)C1 (stereo not given) ?
Efa HMGR inh: -7; RAM network inh: 1

Results for CC1SC(C)C(=O)N(CC(=O)Nc2ccc([N+](=O)[O-])cc2)C1=O (stereo not given) ?
Efa HMGR inh: -5; Insulin prom inh: 50; RAM network inh: 0

Results for Brc1ccc(N=C/C=C/C=C/Nc2ccc(Br)cc2)cc1 ?
Yeast life ext: -2; Efa HMGR inh: -8; Insulin prom inh: 79*; RAM network inh: 1; Yeast growth inh: -6

Results for CC(C)CNC(=O)c1oc2ccccc2c1COc1ccccc1 ?
Yeast life ext: -2; Efa HMGR inh: -4; Insulin prom inh: 17; RAM network inh: 8.9*; Yeast growth inh: -12

What do the screens show for `CSCCC(NS(=O)(=O)c1ccc(Cl)cc1)C(=O)OCC(=O)c1ccc(F)cc1` (stereo not given)?
Yeast life ext: 36*; Efa HMGR inh: -6; Insulin prom inh: 30; RAM network inh: 8; Yeast growth inh: -25

How did CCC1C(=O)N=C(SCC(=O)Nc2ccccc2)NC1=O (stereo not given) do in these assays?
Efa HMGR inh: 0; Insulin prom inh: -58; RAM network inh: 1; Yeast growth inh: 51*

Results for CN1C(=O)C(c2nnc(Nc3cccc4ccccc34)s2)C2CC1(C)Oc1ccccc12 (stereo not given) ?
Yeast life ext: -4; Efa HMGR inh: 1; Insulin prom inh: 14; RAM network inh: 9.0*; Yeast growth inh: -48

What do the screens show for `CN(C)c1ccc(/C=C(/C(=O)c2ccc(Cl)cc2Cl)n2cncn2)cc1`?
Yeast life ext: 17; Efa HMGR inh: -5; Insulin prom inh: 41; RAM network inh: 1; Yeast growth inh: 3

Results for Cc1ccc(C)c(S(=O)(=O)NCc2ccc(C(=O)N3CCCCCC3)cc2)c1 ?
Yeast life ext: 3; Efa HMGR inh: -4; Insulin prom inh: 77*; RAM network inh: 2; Yeast growth inh: -3

How did O=[N+]([O-])c1cc2oc3c(c2c(C=NCc2ccccc2)c1O)CCCC3 do in these assays?
Yeast life ext: 69*; Efa HMGR inh: -3; Insulin prom inh: 31; RAM network inh: 1; Yeast growth inh: 7

Results for Cc1ccc(CNC(=O)c2ccc(Cn3nc(C)c(Cl)c3C)o2)cc1 ?
Yeast life ext: -12; Efa HMGR inh: -1; Insulin prom inh: 14; RAM network inh: -1; Yeast growth inh: 99*

What do the screens show for `CCOC(=O)CSc1nc(C)c2ccccc2n1`?
Yeast life ext: -8; Efa HMGR inh: -10; Insulin prom inh: 79*; RAM network inh: 2; Yeast growth inh: -30

What do the screens show for `Cc1conc1NC(c1cccs1)c1ccc2cccnc2c1O` (stereo not given)?
Yeast life ext: 0; Efa HMGR inh: 4; RAM network inh: 0; Yeast growth inh: 62*

Results for CN1CCCN(S(=O)(=O)c2ccc(Cl)c(Cl)c2)CC1 ?
Efa HMGR inh: -3; Insulin prom inh: 22; RAM network inh: 2

What do the screens show for `O=C(Oc1ccc2c3c(c(=O)oc2c1)CCC3)c1ccco1`?
Yeast life ext: -12; Efa HMGR inh: -6; Insulin prom inh: 36; RAM network inh: 4; Yeast growth inh: -14

Results for C[C@@H](O)C1NC(=O)[C@H](CCCCN)NC(=O)c2cc([N+](=O)[O-])cc(I)c2NCCC[C@@H](C(N)=O)NC1=O (stereo not given in full) ?
Yeast life ext: -2; Efa HMGR inh: -2; Insulin prom inh: 10; RAM network inh: 2; Yeast growth inh: -39

What do the screens show for `CC1=C(/C=C/C(=O)O)C(C)(C)CCC1`?
Yeast life ext: 28*; Efa HMGR inh: -1; Insulin prom inh: 50; RAM network inh: -1; Yeast growth inh: -2

How did O=C(O)C1CC=CCC1C(=O)c1ccccc1 (stereo not given) do in these assays?
Yeast life ext: 2; Efa HMGR inh: -9; Insulin prom inh: 66*; RAM network inh: 1; Yeast growth inh: 5

What do the screens show for `Cc1ccc2c(c1)/C(=N/OS(=O)(=O)c1ccccc1)CCS2`?
Insulin prom inh: -22

Results for Cc1ccc(-c2cn3cccc(C)c3n2)cc1 ?
Efa HMGR inh: -6; Insulin prom inh: 73*; RAM network inh: 1

What do the screens show for `CC(C)CN=Cc1c(O)c([N+](=O)[O-])cc2oc3c(c12)CCCC3`?
Yeast life ext: 21; Efa HMGR inh: -4; RAM network inh: 4; Yeast growth inh: 68*

Results for C=CCn1c(SCC(N)=O)nc2scc(-c3ccc(C)o3)c2c1=O ?
Efa HMGR inh: 3; RAM network inh: 3

Results for COC(=O)c1ccc(NCCC(=O)O)cc1 ?
Yeast life ext: 4; Efa HMGR inh: -3; Insulin prom inh: 37; RAM network inh: 4; Yeast growth inh: -12

How did C/C=C(/C)C(=O)OC(C)(C)[C@@H]1Cc2c(ccc3ccc(=O)oc23)O1 do in these assays?
Yeast life ext: 10; Efa HMGR inh: 3; Insulin prom inh: 14; RAM network inh: 2; Yeast growth inh: -36

What do the screens show for `CC(C)CCNC(=O)CCCCn1c(=O)[nH]c2ccsc2c1=O`?
Efa HMGR inh: 3; RAM network inh: 2

What do the screens show for `CCOc1ccc(-c2nnc3sc(-c4ccccc4OC)nn23)cc1`?
Insulin prom inh: -52

How did COC(=O)CC(NC(=O)c1cccs1)c1ccc(OC)c(OC)c1 (stereo not given) do in these assays?
Efa HMGR inh: -1; Insulin prom inh: 60; RAM network inh: 1

How did CN(C)CCC(=O)c1ccc2c(c1)OCO2 do in these assays?
Yeast life ext: 4; Efa HMGR inh: -2; Insulin prom inh: 82*; RAM network inh: -2; Yeast growth inh: -22

What do the screens show for `CCN1N=C(c2ccccc2)Cn2c1nc1ccccc12`?
Yeast life ext: -8; Efa HMGR inh: -1; Insulin prom inh: 53; RAM network inh: -1; Yeast growth inh: -95

Results for O=c1c(Cc2c(F)cccc2Cl)c(O)ccn1CCc1ccccn1 ?
Efa HMGR inh: -3; Insulin prom inh: 20; RAM network inh: 2

How did Cc1csc(SCC(=O)NC(C)c2ccccc2)n1 (stereo not given) do in these assays?
Efa HMGR inh: 1; RAM network inh: 2

Results for Cc1cccc(-c2nnc3n2N=C(c2ccccc2)CS3)c1 ?
Yeast life ext: -14; Efa HMGR inh: -3; RAM network inh: 1; Yeast growth inh: -12

What do the screens show for `Cn1c(CC(=O)Nc2ccccc2C(F)(F)F)c(Sc2ccccc2)c2ccccc21`?
Yeast life ext: 2; Efa HMGR inh: -2; Insulin prom inh: -21; RAM network inh: 4; Yeast growth inh: -11

Compound activity from PubChem.
